One test relates to L1210/TK-. Description: Inhibitory effect of compound on the proliferation of murine leukemia cells L1210/TK-. It counts as functional, cell-based. The note with it: Mus musculus. An outline of the steps:
(§1)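 Murine L1210/0, L1210/TK- leukemia cells or FM3A/0 mammary carcinoma cells were incubated with the compound for 2 days at 37 °C. IC50 was the concentration reducing the total number of viable cells by 50%.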

A further test has as its system CEM-TK(-). Description: Concentration required to protect CEM/TK cells against the cytopathicity of HIV-2 by 50%. It counts as functional, cell-based. Particulars: Homo sapiens. A digest of the protocol: (§2)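 CEM cells (wild-type, or TK-deficient for the HIV-2 CEM/TK- line) were infected with HIV-1 or HIV-2. EC50 was taken as the concentration protecting the cells from virus-induced cytopathicity by 50%. Values are averages of at least two separate experiments.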

For test [1], the system named is CCRF-CEM. Description: Concentration required to reduce CEM/0 cell viability by 50%. The note with it: Homo sapiens. Type of test: functional. An outline of the steps: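 Uninfected CEM/0 T-lymphocytes were exposed to the compound. CC50 was the concentration reducing CEM cell viability by 50%. Values are averages of at least two separate experiments.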
The next test deals with L1210. Description: Inhibitory effect of compound on the proliferation of murine leukemia cells L1210/0. Type of test: functional, cell-based. The note with it: Mus musculus. A digest of the protocol:
as §1

In the next test the test system is MOLT-4. Description: Inhibitory effect of compound on the proliferation of human T-lymphocyte cells Molt4/C8. Type of test: functional, cell-based. A digest of the protocol:
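Human Molt4/C8 T-lymphoblast cells were incubated with the compound for 3 days at 37 °C. IC50 was the concentration cutting the total viable cell number by 50%.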

Test [2] concerns CCRF-CEM. Kind of test: Concentration required to protect CEM/0 cells against the cytopathicity of HIV-1 by 50%. The note with it: Homo sapiens. It counts as functional, cell-based. A digest of the protocol: as §2
A further test has as its system FM3A. Description: Inhibitory effect of compound on the proliferation of murine mammary carcinoma cells FM3A/0. Type of test: functional, cell-based. Particulars: Mus musculus. A digest of the protocol:
as §1

The subject of test [3] is CCRF-CEM. Description: Concentration required to protect CEM/0 cells against the cytopathicity of HIV-2 by 50%. Type of test: functional, cell-based. The note with it: Homo sapiens. A digest of the protocol: as §2

Turning to `CCCCCCCCCCCCCCCCOCC(COP(=O)(O)OCC1OC(n2cc(C)c(=O)[nH]c2=O)CC1N=[N+]=[N-])OC` (stereo not drawn), the IC50 in the test with L1210/TK- was 33.6 µM; with L1210, 0.98 µM; with MOLT-4 it was 21.4 µM; with FM3A, 68.4 µM. Moreover, the values for the EC50 in the test with CEM-TK(-), in the test with CCRF-CEM [2] and in the test with CCRF-CEM [3] were > 10 µM, 0.065 µM and 0.08 µM, respectively. This molecule also gave a CC50 with CCRF-CEM [1] of 34.3 µM.

As to `CCCCCCCCCCCCCCCCOP(=O)(O)OCC1OC(n2cc(C)c(=O)[nH]c2=O)CC1N=[N+]=[N-]` (stereo not drawn), the IC50 in the test with L1210/TK- came out at 165 µM; with L1210, 12.5 µM; with MOLT-4, 144 µM; with FM3A, 133 µM. The EC50 was > 50 µM with CEM-TK(-), 0.58 µM in the test with CCRF-CEM [2] and 1 µM with CCRF-CEM [3]. Besides, the CC50 in the test on CCRF-CEM [1] was 161 µM.

On to `Cc1cn([C@H]2C[C@H](N=[N+]=[N-])[C@@H](CO)O2)c(=O)[nH]c1=O` [ZIDOVUDINE], for which the IC50 in the test on L1210/TK- was > 500 µM; with L1210 it was 6.18 µM; with MOLT-4, 62.8 µM; in the test on FM3A, 203 µM. In addition, the EC50 was > 100 µM in the test on CEM-TK(-) and 0.0064 µM in the test on CCRF-CEM [2]. Also, the CC50 with CCRF-CEM [1] is > 500 µM.

For the origin of these results see ChEMBL document CHEMBL1134482, “Ether phospholipid-AZT conjugates possessing anti-HIV and antitumor cell activity. Synthesis, conformational analysis, and study of their thermal effects on membrane bilayers” (J Med Chem, 2001).
